# Screening data from PubChem.
# TAAR1 antagonist: human TAAR1 antagonists, primary screen, Fluo-8 calcium fluorescence, CHO RD-HGA16 cells. Trace amine-associated receptor 1 (Homo sapiens), Q96RJ0. antagonist. inhibition, % at 3 µM. AID 624466, 2012. hit rate 1.5% among 360,000;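 active = inhibition above a per-plate cutoff, the mean inhibition of test compounds on that plate plus 3 SD, cut at about 49% in these data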;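 note: 0% = DMSO plus EC80 beta-PEA response and 100% = DMSO alone without agonist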
# Target sequence (Q96RJ0 whole entry, looked up): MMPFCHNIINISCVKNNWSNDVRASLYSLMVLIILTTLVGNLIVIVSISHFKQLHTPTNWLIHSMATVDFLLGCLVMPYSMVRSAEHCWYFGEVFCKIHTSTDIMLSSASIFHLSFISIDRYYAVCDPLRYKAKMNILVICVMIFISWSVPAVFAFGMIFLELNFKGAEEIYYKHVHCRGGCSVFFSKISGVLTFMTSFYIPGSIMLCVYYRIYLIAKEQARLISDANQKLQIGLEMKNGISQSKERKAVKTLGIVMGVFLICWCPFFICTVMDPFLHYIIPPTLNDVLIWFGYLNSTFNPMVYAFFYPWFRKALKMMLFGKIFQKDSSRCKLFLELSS
#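 System: RD-HGA16 CHO cells with stable hTAAR1 and Gα16 | Probe or stimulus: EC80 β-phenethylamine stimulus | Dosing: 3 µM, single point | Times: Dye loading 75 min at 37 °C, then 30 min room temperature | Measured by: Fluo-8 calcium-sensitive fluorescence | Read-out basis: % inhibition of agonist calcium response | Replicates: n of 1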
# TAAR1 agonist: human TAAR1 agonists, primary screen, Fluo-8 calcium fluorescence, CHO RD-HGA16 cells; AID 624467, 2012; hit rate 0.99% among 360,000; Trace amine-associated receptor 1 (Homo sapiens), Q96RJ0; activation, % at 3 µM; vehicle wells 0%, saturating PEA agonist 100%;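 active = activation above the mean activation of all test compounds in the run plus 3 SD, cut at about 38% in these data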
#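 System: CHO-derived RD-HGA16 cells with stable Gα16 and human TAAR1. Times: 17-24 h plating, Fluo-8 75 min 37 °C, 30 min RT. Measured by: calcium-sensitive Fluo-8 signal, excitation 470-495, emission 515-575 nm. Read-out basis: % activation relative to PEA EC100 response. Control set: DMSO and PEA EC100. Repeats: no replicates (n 1).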
# HCV NS3 hel inh: inhibitors of HCV NS3 helicase, primary screen, biochemical, Cy5 molecular beacon fluorescence. NS3 helicase DNA unwinding. Hepatitis C virus NS3 helicase. inhibition, % at 10.9 µM. hit rate 0.56% among 290,000;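 active = inhibition above the mean of all tested compounds plus 3 SD, set per campaign, cut at about 35% in these data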;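 note: 0% = DMSO wells and 100% = thioflavine S control wells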
#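 test system = hepatitis C virus NS3 helicase domain fragment enzyme | reagent = annealed dual-labelled DNA beacon duplex, ATP-started | times = 1 h at 25 °C | detection = Cy5 fluorescence, 0 and 60 min reads | read-out basis = percent inhibition from t60/t0 fluorescence ratio | control set = DMSO and thioflavine S | replication = one well per compound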
# core dimer inh: inhibitors of HCV core protein dimerization, primary screen, biochemical, TR-FRET, high-throughput. inhibition, % at 5 µM. TR-FRET GST/Flag-core106 dimerization, 1536-well. hit rate 0.33% among 300,000;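 active = inhibition above the mean of all tested compounds plus 3 SD, set per screening campaign, cut at about 45% in these data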
#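 Assay system: tagged HCV core106 pair (GST and Flag); medium: KF-containing HEPES buffer, pH 7.45, DTT, CHAPS, BSA; also added: Eu donor and XL665 acceptor anti-tag antibodies; dosing: 5 µM single dose; timing: compound-protein-antibody incubation 4 h at 22.5 °C; signal: TR-FRET 671 and 617 nm emission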
# rCAG RNA binder: binders of r(CAG) RNA repeats, primary screen, biochemical, fluorescence. inhibition, % at 3 µM. hit rate 1.3% among 370,000. r(CAG) RNA repeat, TO-PRO-1 dye displacement fluorescence. AID 651821, 2012;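 active = inhibition above the plate cutoff, the mean of all test compounds on that plate plus 3 SD, cut at about 35% in these data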;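 note: 0% = DMSO alone and 100% = 100 µM mitoxantrone as full dye displacement; higher means more dye released from RNA so lower well fluorescence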
# rCAG bind conf: small molecules binding CAG repeat RNA – biochemical, fluorescence, confirmation. AID 652065, 2013. hit rate 70% among 4,300. inhibition, % at 3 µM. r(CAG) RNA repeat, TO-PRO-1 dye displacement fluorescence. shares compounds with rCAG RNA binder;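 active = inhibition above a per-plate cutoff, the mean inhibition of sample wells plus 3 SD, cut at about 35% in these data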;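 note: loss of TO-PRO-1 fluorescence as compound displaces dye from 1x1 AA loop RNA; 0% = DMSO only wells and 100% = 100 µM mitoxantrone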
# dCAG dye counter: displacement of TO-PRO-1 from CAG DNA duplex, counter-screen for rCAG RNA repeat binder project, biochemical, fluorescence, TO-PRO-1 dye, d(CAG) DNA oligo. shares compounds with rCAG RNA binder. d(CAG) DNA oligo TO-PRO-1 dye displacement. inhibition, % at 3 µM. hit rate 94% among 4,300;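 active = inhibition above its plate's cutoff, the mean test-well inhibition plus 3 SD, cut at about 4.8% in these data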;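 note: 0% = DNA dye mix with DMSO and 100% = 100 µM mitoxantrone; hits displace the dye from DNA and so lower well fluorescence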
# DNA CAG DR: inhibitors of DNA CAG/GTC TO-PRO-1 complex, dose response, counter-screen for rCAG RNA repeat binder project, biochemical, fluorescence, TO-PRO-1 dye | shares compounds with rCAG RNA binder | hit rate 20% among 250 | IC50, µM | DNA CAG/GTC duplex TO-PRO-1 dye displacement fluorescence | AID 686960, 2013; in the data active = IC50 below about 10 µM
# Starred values were filed as active, the others as inactive; i = inactive; nt = no result given. Rows were chosen to be rich in hits. Some 3.7% of all compounds tested hit in one or more screens of this group.
SMILES,TAAR1 antagonist,TAAR1 agonist,HCV NS3 hel inh,core dimer inh,rCAG RNA binder,rCAG bind conf,dCAG dye counter,others
CCCCCCCCN1C(=O)[C@@H](CC(=O)NCC23CC4CC(CC(C4)C2)C3)C[C@@]2(C(=O)OC)C1=C[C@H](C(C)C)O[C@@H]2C1CC1,nt,nt,nt,nt,17.5,nt,nt,
COC(=O)[C@]12C[C@H](CC(=O)NCCc3ccccc3OC)C(=O)N(Cc3ccc(Cl)cc3Cl)C1=C[C@H](C(C)(C)C)O[C@@H]2C,nt,nt,nt,nt,5.9,nt,nt,
COc1cc(-c2cc(-c3ccccc3)nc(SCC(=O)O)c2C#N)cc(OC)c1OC,9.8,-2.1,22.0,11.3,41.4*,50.3*,17.1*,
Clc1cccc(Cc2c(C3CCCCC3)nc3ccc(Br)cn23)c1,-10.0,-2.3,nt,nt,35.9*,23.1,2.9,
NC(=O)c1sc2nc(-c3cccs3)ccc2c1N,-15.4,-0.3,-0.2,8.6,6.7,nt,nt,
CN(CCO)C1CN(Cc2cn(Cc3ccccc3F)nn2)S(=O)(=O)C1 (stereo not drawn),nt,nt,nt,nt,-1.5,nt,nt,
O=C(CSc1ccc(-c2ccco2)nn1)c1ccc(F)cc1,-16.1,1.6,22.0,16.7,37.1*,8.8,3.7,
CCOC(=O)Cc1csc(NC(=O)Nc2ccc(Cl)cc2)n1,15.2,25.5,-6.4,-0.3,39.8*,43.2*,16.9*,
CCOC(=O)C1=NN(C(=O)Nc2cccc(C(F)(F)F)c2)C2C(=O)N(c3cccc(C(F)(F)F)c3)C(=O)C12 (stereo not drawn),-1.2,5.5,-41.6,15.6,82.5*,23.2,5.8*,
O=c1c2ccccc2n(Cc2ccco2)n1[C@@H](Cc1ccccc1)Cn1cc(C2CCCC2)nn1,nt,nt,nt,nt,3.9,nt,nt,
CN(C)c1ncc(C2=C(Cl)C(=O)C(N3CCCC3)=C(Cl)C2=O)s1,0.9,2.2,29.6,84.0*,64.8*,55.4*,24.5*,DNA CAG DR=i
O=S(=O)(Nc1nc2ccccc2nc1NCC1CCCO1)c1cccc(Cl)c1 (stereo not drawn),-10.3,0.0,24.5,8.5,53.7*,40.3*,10.5*,
CCC1CCCCN1C(=O)c1cccc(S(=O)(=O)Nc2cc(C(F)(F)F)ccc2Cl)c1 (stereo not drawn),1.9,1.4,12.7,17.0,36.5*,56.0*,16.2*,
O=C(NCc1ccc(F)c(F)c1)C1CCC(CNS(=O)(=O)c2cccc3cccnc23)CC1 (stereo not drawn),nt,nt,nt,nt,4.2,nt,nt,
Cc1ccc(S(=O)(=O)N2[C@@H](c3ccc(F)cc3)C(C(=O)O)=C[C@H]2CC2CCCC2)cc1,7.9,0.8,nt,nt,50.6*,56.7*,16.8*,
O=C(CSc1nnc(COc2ccc(Cl)cc2)n1Cc1ccco1)Nc1cccc2ccccc12,nt,nt,nt,nt,7.0,nt,nt,
COc1cc(C(=O)Nc2c(C(=O)O)[nH]c3ccc(C)cc23)cc(OC)c1OC,-12.5,0.5,28.5,nt,53.8*,26.8,5.3*,
Nc1c(SCCC(=O)O)ccc2c1C(=O)c1ccccc1C2=O,12.5,5.8,22.4,-79.3,36.8*,14.6,2.3,
CC1(OC(=O)C2CCCC2)C(=O)C=C2C=C(c3ccsc3)OC=C2C1=O (stereo not drawn),0.1,5.4,nt,-1.8,52.2*,37.1*,20.3*,DNA CAG DR=i
Cc1ccccc1S(=O)(=O)N1[C@@H](c2ccccc2)C(C(=O)O)=CC[C@H]1c1ccc(Cl)cc1,26.1,9.0,nt,22.9,65.4*,74.0*,36.4*,
c1ccc2c(-c3c[nH]c4ccccc34)c3ccccc3nc2c1,32.9,2.0,-10.7,1.6,4.8,nt,nt,
O=c1cc(-c2ccc(O)c(O)c2)oc2ccc3ccccc3c12,39.0,3.1,nt,nt,40.8*,59.3*,28.5*,
CN(C)C(CNC(=O)c1cccc(S(=O)(=O)Nc2ccccc2Cl)c1)c1ccco1 (stereo not drawn),-9.6,5.6,nt,nt,8.7,nt,nt,
Cc1csc(NC(=O)Nc2ccc(Cl)cc2)n1,26.3,21.9,-10.3,2.0,37.9*,6.6,9.5*,
COc1ccc(CC(=O)Nc2ccc(C(=O)Nc3ccccc3C(=O)O)cc2)cc1OC,-53.4,7.8,17.0,-10.6,58.6*,42.0*,9.9*,
SMILES,TAAR1 antagonist,TAAR1 agonist,HCV NS3 hel inh,core dimer inh,rCAG RNA binder,rCAG bind conf,dCAG dye counter,others
CN(Cc1ccccc1)C(=O)OCc1cn(Cc2ccc(F)cc2F)nn1,nt,nt,nt,nt,-0.1,nt,nt,
COC(=O)[C@]12C[C@H](CC(=O)N3CCN(C(=O)c4ccco4)CC3)C(=O)N(Cc3ccc(Cl)cc3Cl)C1=C[C@H](COCc1ccccc1)O[C@@H]2C,nt,nt,nt,nt,10.8,nt,nt,
CC1(C)CC(=O)C=C(Nc2ccccc2NC(=O)c2cc(Cl)ccc2F)C1,nt,nt,nt,nt,-1.1,nt,nt,
CCOC(=O)CC[C@H]1CC[C@]2(CCCN(C(=O)C(C)(C)C)C2)O1,nt,nt,nt,nt,-2.2,nt,nt,
COC(=O)[C@H](CC(C)C)N(CCc1cn(Cc2ccc(C)cc2)nn1)S(=O)(=O)c1ccccc1Br,nt,nt,nt,nt,7.6,nt,nt,
O=C(CNS(=O)(=O)c1ccc(Cl)s1)N1CCN(c2ccccn2)CC1,nt,nt,nt,nt,1.1,nt,nt,
CCc1ccccc1NC(=O)C1CCC(=O)N(c2ccc(OC)cc2)C1c1ccc(OC)cc1 (stereo not drawn),nt,nt,nt,nt,0.1,nt,nt,
CCOc1ccc(OCCOCCN2CCc3ccccc3C2)cc1,-13.2,33.4,-11.9,2.7,-9.8,nt,nt,
COC(=O)[C@@]12CCCCC3=C1N(CCC3)C(=O)[C@H]2CC(=O)N1CCN(C(=O)C2CC2)CC1,nt,nt,nt,nt,0.3,nt,nt,
CC(C)=CCC/C(C)=C/CNCC(=O)N1c2ccccc2[C@]2(c3ccccc3)C[C@@H]3C(=O)N(C/C=C(\C)CCC=C(C)C)CC(=O)N3[C@H]12,nt,nt,nt,nt,8.5,nt,nt,
C=C(C)Cn1c(SCC(=O)N/N=C(\C)c2ccc(Br)cc2)nnc1-c1ccc(Br)cc1,nt,nt,nt,nt,5.3,nt,nt,
COC(=O)c1cccc(Cn2ccc3ccc(-c4ccc5ccn(C(=O)c6ccccc6)c5c4)cc32)c1,nt,nt,nt,nt,12.2,nt,nt,
Cc1ccc(S(=O)(=O)N2[C@@H](c3cccc(C)c3)C(C(=O)O)=C[C@H]2CC2CCCC2)cc1,11.4,2.7,nt,nt,49.2*,52.3*,17.9*,
O=C(NNc1nc2ccc(Cl)cc2s1)c1cc(-c2cccs2)nc2ccccc12,46.1,5.9,-3.7,19.7,54.8*,50.3*,24.6*,
Nc1ccc2c(O)cc(S(=O)(=O)O)cc2c1,-57.1,1.9,nt,nt,86.7*,34.1,9.7*,
N#Cc1ccc(/C=C2\CC3(OC(=O)c4ccccc4)CCCN2C3)cc1 (stereo not drawn),nt,nt,nt,nt,2.2,nt,nt,
